# Measured values reported in ChEMBL document CHEMBL2069249, “Saquayamycins G-K, cytotoxic angucyclines from Streptomyces sp. Including two analogues bearing the aminosugar rednose” (J Nat Prod, 2012).
# Assays:
# [1] = target: Nitric oxide synthase, inducible (Homo sapiens, UniProt P35228); assay: Inhibition of iNOS
# PC-3 = assay: Growth inhibition of human PC3 cells incubated for 48 hrs by resazurin dye reduction based fluorimetric assay; format: functional; settings: PC-3, 48 h
# How it was run: (§1)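 Cells seeded at 5 × 10^3 per well in full growth medium, adhered overnight, then medium replaced with fresh medium containing serial compound concentrations or DMSO control; 48 h at 37 °C. Resazurin added, 3 h at 37 °C; fluorescence ex 560/em 590 nm, time-zero reading subtracted. GI50 by nonlinear sigmoidal dose-response fit; landomycin A positive control; four replicates.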
# NCI-H460 = assay: Growth inhibition of human NCI-H460 cells incubated for 48 hrs by resazurin dye reduction based fluorimetric assay; format: functional; settings: NCI-H460, 48 h; how it was run: as §1
# [2] = Inhibition of bovine brain FPTase; set-up: species or system Bos taurus
# Chain of Nitric oxide synthase, inducible (P35228 whole entry): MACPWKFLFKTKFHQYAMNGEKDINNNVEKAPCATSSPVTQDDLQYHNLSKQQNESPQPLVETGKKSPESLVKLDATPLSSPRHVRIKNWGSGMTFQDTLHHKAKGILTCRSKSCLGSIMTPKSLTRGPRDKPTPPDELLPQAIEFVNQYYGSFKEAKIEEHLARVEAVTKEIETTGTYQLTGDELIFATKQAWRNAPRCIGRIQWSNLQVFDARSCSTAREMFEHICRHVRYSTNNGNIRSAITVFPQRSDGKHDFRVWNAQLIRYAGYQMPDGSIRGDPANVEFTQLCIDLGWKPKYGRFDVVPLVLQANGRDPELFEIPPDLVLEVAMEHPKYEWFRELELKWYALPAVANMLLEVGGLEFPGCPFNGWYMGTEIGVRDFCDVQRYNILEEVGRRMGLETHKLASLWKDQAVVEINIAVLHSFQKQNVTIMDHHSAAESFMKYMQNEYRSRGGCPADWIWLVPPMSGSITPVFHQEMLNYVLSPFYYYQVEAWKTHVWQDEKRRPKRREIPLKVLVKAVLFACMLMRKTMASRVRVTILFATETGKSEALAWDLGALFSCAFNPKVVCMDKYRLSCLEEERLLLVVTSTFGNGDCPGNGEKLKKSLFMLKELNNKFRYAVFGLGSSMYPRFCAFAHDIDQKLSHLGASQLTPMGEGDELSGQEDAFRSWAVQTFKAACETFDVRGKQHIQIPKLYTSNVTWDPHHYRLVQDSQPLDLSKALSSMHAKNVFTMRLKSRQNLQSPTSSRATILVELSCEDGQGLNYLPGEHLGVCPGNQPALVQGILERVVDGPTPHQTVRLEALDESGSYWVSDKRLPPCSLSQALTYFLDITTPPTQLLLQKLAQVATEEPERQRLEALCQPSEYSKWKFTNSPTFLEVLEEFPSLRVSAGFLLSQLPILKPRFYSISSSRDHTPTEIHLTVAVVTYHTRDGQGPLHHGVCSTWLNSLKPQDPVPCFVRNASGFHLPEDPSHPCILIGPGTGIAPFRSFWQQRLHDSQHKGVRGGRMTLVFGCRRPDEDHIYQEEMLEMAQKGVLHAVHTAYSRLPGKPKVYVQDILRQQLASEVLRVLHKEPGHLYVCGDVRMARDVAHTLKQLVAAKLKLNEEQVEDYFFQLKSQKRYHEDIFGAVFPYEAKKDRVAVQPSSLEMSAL
SMILES,IC50 [1],GI50 (PC-3),GI50 (NCI-H460),IC50 [2]
C[C@@H]1O[C@@H](O[C@H]2CC[C@H](O[C@H]3[C@H](O)C[C@H](c4ccc5c(c4O)C(=O)C4=C(C5=O)[C@@]5(O)C(=O)C[C@](C)(O)C[C@@]5(O)C=C4)O[C@@H]3C)O[C@H]2C)C=CC1=O,43500 nM,,,
C[C@@H]1O[C@@H](O[C@H]2CC[C@H](O[C@@]3(C)CC(=O)[C@]4(O)C5=C(C=C[C@]4(O)C3)C(=O)c3c(ccc([C@H]4C[C@@H](O)[C@H](O)[C@@H](C)O4)c3O)C5=O)O[C@H]2C)C=CC1=O (relative stereo) [SAQUAYAMYCIN G],,554 nM,6720 nM,
C[C@@H]1O[C@@H](O[C@H]2CC[C@H](O[C@@]3(C)CC(=O)[C@]4(O)C5=C(C=C[C@]4(O)C3)C(=O)c3c(ccc([C@H]4C[C@@H](O)[C@H](O[C@@H]6O[C@@H](C)C(=O)C=C6N)[C@@H](C)O4)c3O)C5=O)O[C@H]2C)C=CC1=O (relative stereo) [SAQUAYAMYCIN I],,915 nM,7940 nM,
Cc1cc(O)c2c(c1)C[C@@H](O)C1=C2C(=O)c2c(O)ccc(O[C@H]3C[C@@H](O)[C@H](O[C@H]4C[C@@H](O[C@H]5CC[C@H](O[C@H]6C[C@@H](O)[C@H](O[C@H]7C[C@@H](O[C@H]8CC[C@H](O)[C@H](C)O8)[C@H](O)[C@@H](C)O7)[C@@H](C)O6)[C@H](C)O5)[C@H](O)[C@@H](C)O4)[C@@H](C)O3)c2C1=O [LANDOMYCIN A],,550 nM,4110 nM,
C[C@@H]1O[C@H]2O[C@@H]3[C@@H](C)O[C@@H](c4ccc5c(c4O)C(=O)C4=C(C5=O)[C@@]5(O)C(=O)C[C@](C)(O)C[C@@]5(O)C=C4)C[C@H]3O[C@H]2CC1=O [SAQUAYAMYCIN B1],,1760 nM,13200 nM,
C[C@@H]1O[C@@H](O[C@H]2CC[C@H](O[C@@]3(C)CC(=O)[C@]4(O)C5=C(C=C[C@]4(O)C3)C(=O)c3c(ccc([C@H]4C[C@H]6O[C@H]7CC(=O)[C@H](C)O[C@H]7O[C@@H]6[C@@H](C)O4)c3O)C5=O)O[C@H]2C)C=CC1=O [SAQUAYAMYCIN B],,74.5 nM,3930 nM,
C[C@@H]1O[C@@H](O[C@H]2CC[C@H](O[C@@]3(C)CC(=O)[C@]4(O)C5=C(C=C[C@]4(O)C3)C(=O)c3c(ccc([C@H]4C[C@H]6O[C@H]7CC(=O)[C@H](C)O[C@H]7O[C@@H]6[C@@H](C)O4)c3O)C5=O)O[C@H]2C)C(N)=CC1=O [SAQUAYAMYCIN H],,790 nM,3300 nM,
C[C@@H]1O[C@H]2O[C@@H]3[C@@H](C)O[C@@H](c4ccc5c(c4O)C(=O)C4=C(C5=O)[C@@]5(O)C(=O)C[C@](C)(O[C@H]6CC[C@H](O[C@H]7CC[C@H](O)[C@H](C)O7)[C@H](C)O6)C[C@@]5(O)C=C4)C[C@H]3O[C@H]2CC1=O [SAQUAYAMYCIN J],,179 nM,5690 nM,
C[C@@H]1O[C@@H](O[C@H]2CC[C@H](O[C@@]3(C)CC(=O)[C@]4(O)C5=C(C=C[C@]4(O)C3)C(=O)c3c(ccc([C@H]4C[C@@H](O)[C@H](O[C@H]6CC[C@H](O)[C@H](C)O6)[C@@H](C)O4)c3O)C5=O)O[C@H]2C)C=CC1=O [SAQUAYAMYCIN K],,148 nM,7280 nM,
C[C@@H]1O[C@@H](O[C@H]2[C@H](O)C[C@H](c3ccc4c(c3O)C(=O)C3=C(C4=O)[C@@]4(O)C(=O)C[C@](C)(O)C[C@@]4(O)C=C3)O[C@@H]2C)C=CC1=O [SAQUAYAMYCINS A1],101000 nM,,,
C[C@@H]1O[C@@H](O[C@H]2[C@H](O)C[C@H](c3ccc4c(c3O)C(=O)C3=C(C4=O)[C@@]4(O)C(=O)C[C@](C)(O[C@H]5CC[C@H](O[C@H]6C=CC(=O)[C@H](C)O6)[C@H](C)O5)C[C@@]4(O)C=C3)O[C@@H]2C)C=CC1=O [SAQUAYAMYCINS A],,106 nM,6200 nM,
C[C@@H]1O[C@@H](O[C@H]2[C@H](O)C[C@H](c3ccc4c(c3O)C(=O)C3=C(C4=O)[C@@]4(O)C(=O)C[C@](C)(O[C@H]5CC[C@H](O[C@H]6CCC(=O)[C@H](C)O6)[C@H](C)O5)C[C@@]4(O)C=C3)O[C@@H]2C)C=CC1=O [SAQUAYAMYCINS E],,,,1800 nM
C[C@@H]1O[C@@H](O[C@H]2CC[C@H](O[C@@]3(C)CC(=O)[C@]4(O)C5=C(C=C[C@]4(O)C3)C(=O)c3c(ccc([C@H]4C[C@@H](O)[C@H](O[C@H]6CCC(=O)[C@H](C)O6)[C@@H](C)O4)c3O)C5=O)O[C@H]2C)C=CC1=O [SAQUAYAMYCINS F],,,,2000 nM
